# Source: PubChem BioAssay (Johns Hopkins Ion Channel Center)
# TRPC4 act: activators of mouse TRPC4 channel, primary screen, Fluo4 calcium, HEK293 TRPC4beta/mu-opioid cells; Short transient receptor potential channel 4 (Mus musculus), Q9QUQ5; Fluo4 calcium fluorescence; hits give high values; B-score at 10 µM; 310,000 compounds, 0.49% hits; AID 2237, 2010;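 active means B-score above 5 SD of library B-scores, and initial fluorescence ratio not above library mean plus 5 SD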;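 further: positive B-score marks a calcium rise read as TRPC4 activation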
#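 Assay system: HEK293 stable line with TRPC4beta plus mu-opioid receptor; schedule: 45 min room-temperature Fluo4 loading, 110 s read; technique: kinetic Fluo4 calcium fluorescence; evaluation: integrated baseline-normalised fluorescence ratio, converted to per-well B score; controls: buffer (low) and maximal DAMGO (high)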
# TRPC4 block: inhibitors of mouse TRPC4 channel, primary screen, Fluo4 calcium, HEK293 TRPC4beta/mu-opioid cells; Short transient receptor potential channel 4 (Mus musculus), Q9QUQ5; B-score at 10 µM; 300,000 compounds, 0.39% hits; AID 2247, 2010; DAMGO-evoked Fluo4 calcium flux; hits give low values;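 active means B-score over 3 SD under the library average, no early fluorescence shift, positive overall ratio signal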
#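 Test system – stable TRPC4beta/mu-opioid receptor HEK293 cells · Probe or stimulus – DAMGO, a submaximal dose followed by a maximal one · Dosing – one concentration per compound · Signal – Fluo4 calcium fluorescence by kinetic imaging, 5 s 1 Hz baseline · Evaluation – per-well B score of integrated baseline-normalized Fluo4 ratio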
# TRPC4 PAM: positive allosteric modulators of TRPC4, primary screen, cell-based, mouse TRPC4beta, HEK293 mu-opioid, Fluo-4 calcium; Short transient receptor potential channel 4 (Mus musculus), Q9QUQ5; DAMGO EC20, Fluo-4 Ca2+ flux; hits give high values; B-score at 10 µM; 310,000 compounds, 0.42% hits; AID 2227, 2009;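 active means B-score of calcium response area above 5 SD of library B-scores, with initial fluorescence ratio within 5 SD of library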;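 further: B-score of integrated fluorescence ratio over time as area under calcium response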
# TRPC6 inhibitor: mouse TRPC6 channel inhibitors, primary screen, cell-based, HEK293, membrane potential dye; ACh-evoked depolarization; hits give low values; Short transient receptor potential channel 6 (Mus musculus), Q61143; B-score at 10 µM; 310,000 compounds, 1.1% hits;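 active means B-score under library mean minus 3 SD, initial fluorescence not abnormally high, positive integrated signal ratio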;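 further: B-score derived from integrated fluorescence ratio over the kinetic read; more negative B-score means stronger inhibition of depolarization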
# Target sequence (Q61143 whole entry, looked up): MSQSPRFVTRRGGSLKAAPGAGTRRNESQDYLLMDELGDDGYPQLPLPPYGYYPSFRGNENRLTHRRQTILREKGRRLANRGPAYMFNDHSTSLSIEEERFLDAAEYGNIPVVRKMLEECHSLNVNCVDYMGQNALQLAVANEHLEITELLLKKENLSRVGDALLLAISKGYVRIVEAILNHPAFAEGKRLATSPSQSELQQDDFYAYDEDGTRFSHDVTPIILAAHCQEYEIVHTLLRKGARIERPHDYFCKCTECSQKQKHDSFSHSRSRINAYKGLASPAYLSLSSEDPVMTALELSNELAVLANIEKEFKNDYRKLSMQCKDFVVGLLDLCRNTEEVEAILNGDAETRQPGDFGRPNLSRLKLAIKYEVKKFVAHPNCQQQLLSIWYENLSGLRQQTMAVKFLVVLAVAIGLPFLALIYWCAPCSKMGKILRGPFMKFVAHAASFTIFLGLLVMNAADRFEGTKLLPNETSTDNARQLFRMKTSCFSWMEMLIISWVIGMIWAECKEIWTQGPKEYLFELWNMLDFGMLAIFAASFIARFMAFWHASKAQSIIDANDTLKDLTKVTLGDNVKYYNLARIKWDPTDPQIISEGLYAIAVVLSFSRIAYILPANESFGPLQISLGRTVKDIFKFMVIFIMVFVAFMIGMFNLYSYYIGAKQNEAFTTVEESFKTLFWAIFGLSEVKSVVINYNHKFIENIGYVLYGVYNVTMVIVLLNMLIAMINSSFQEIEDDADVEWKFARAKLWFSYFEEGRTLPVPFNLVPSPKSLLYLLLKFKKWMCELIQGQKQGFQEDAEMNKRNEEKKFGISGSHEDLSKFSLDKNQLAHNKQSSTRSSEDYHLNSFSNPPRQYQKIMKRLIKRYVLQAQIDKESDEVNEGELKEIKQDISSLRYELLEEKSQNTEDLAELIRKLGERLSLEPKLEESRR
# TRPC6 activator: mouse TRPC6 channel activators, primary screen, cell-based, HEK293, membrane potential dye | 310,000 compounds, 0.13% hits | HEK293-TRPC6 membrane potential dye fluorescence; hits give high values | B-score at 10 µM;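 active means B-score of the integrated fluorescence ratio above library mean plus 3 SD, and starting fluorescence ratio within library mean plus 5 SD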;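 further: higher score means more depolarization so channel activation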
# Starred values were filed as active, the others as inactive; i = inactive; nt = no result given. Sampled rows, rich in hits. Any-hit rate of the full collection: about 2.3%.
SMILES,TRPC4 act,TRPC4 block,TRPC4 PAM,TRPC6 inhibitor,TRPC6 activator
c1ccc(CCNc2ncnc3sccc23)nc1,51*,i,i,i,i
CC(C)c1nnc(NC(=O)c2cccs2)s1,i,i,i,i,i
CN(c1ccc(C(=O)N/N=C/c2cccc([N+](=O)[O-])c2)cc1)S(=O)(=O)c1ccccc1,i,i,i,i,i
COc1ccccc1N1CCN(C(=O)c2cc(C(C)(C)C)oc2C)CC1,i,i,i,i,i
Cc1ccc(N(CC(=O)NCc2ccc3c(c2)OCO3)C(=O)c2csnn2)cc1,i,i,i,i,i
COc1cccc(CN2CCNC(=O)C2CC(=O)NCCc2ccccn2)c1 (stereo unspecified),54*,i,i,i,i
COc1ccc(-c2noc(N3CCC(C(=O)NCCCN4CCCCC4)CC3)n2)cc1,i,i,i,i,i
CCn1c(N2CCN(S(=O)(=O)c3ccc(Cl)cc3)CC2)nc2ccccc21,i,i,i,i,i
O=C(Cc1ccccc1F)NC1CCCc2ccccc21 (stereo unspecified),i,i,i,i,i
Cc1c(CN2CCC(n3nccc3NC(=O)C3CC3)CC2)[nH]c2ccccc12,64*,i,i,i,i
COc1ccc(C2C3=C(CC(C)(C)CC3=O)Nc3c2c(=O)[nH]c2nc(C)nn32)cc1 (stereo unspecified),i,i,i,i,i
Cc1ccc2c(c1)C1CN(C)CCC1N2C(=S)NC(=O)c1ccc(Br)cc1 (stereo unspecified),i,i,17*,i,i
CCCn1c2ccccc2c2nnc(SCCN3CCOCC3)nc21,i,i,i,i,i
Cc1cc(OCC(=O)Nc2ccc(S(=O)(=O)N3CCN(C)CC3)cc2)ccc1Cl,i,i,i,i,i
CN(C(=O)c1ccc(OC2CCN(CCc3ccccc3)CC2)cc1)C1CCCCC1,i,-6*,i,i,i
Cc1ccc(C(=O)Nc2ccc(S(=O)(=O)Nc3cnc4ccccc4n3)cc2)cc1,i,i,i,i,i
CC12CCC(c3c(C(=O)N4CCOCC4)nn(-c4ccccc4)c31)C2(C)C (stereo unspecified),i,i,10*,i,i
CCCCCn1c(=O)[nH]c2cc(C(=O)NCCCN(C)Cc3ccccc3)ccc2c1=O,i,i,12*,i,i
O=S(=O)(O)c1ccc(N2N=C(c3ccccc3)CC2c2ccccc2)cc1 (stereo unspecified),i,i,i,i,i
CNC(=S)N/N=C/c1cn(Cc2ccc(F)cc2)c2ccccc12,i,i,11*,i,i
CCC(C)NC(=S)N(Cc1cc2cc(C)ccc2n2nnnc12)CC(C)(C)NC(C)C (stereo unspecified),i,i,i,i,i
CC1Cc2ccccc2N1C(=O)CSc1nc2c(c(=O)n(C)c(=O)n2C)n1Cc1ccccc1 (stereo unspecified),245*,-7*,13*,i,i
CC(C)C(NC(=O)c1ccco1)C(=O)NCC(c1ccco1)N(C)C (stereo unspecified),i,i,i,i,i
CCCc1ccc2oc(C(=O)NCCN3CCCC(C(N)=O)C3)c(C)c2c1 (stereo unspecified),i,i,13*,i,i
COc1ccc(C(=O)N2CCN(C(=O)Cc3ccccc3)CC2)cc1,i,i,i,i,i
SMILES,TRPC4 act,TRPC4 block,TRPC4 PAM,TRPC6 inhibitor,TRPC6 activator
Cc1cccc(-n2c(CNC(=O)c3ccc(S(=O)(=O)N4CCCCC4)cc3)n[nH]c2=S)c1,i,i,i,i,i
NCCOc1ccc(C23CC4CC(CC(C4)C2)C3)cc1,i,i,i,i,i
Cc1cc(NC(=O)Cn2c(=O)n(CCCCC(=O)NC3CCN(Cc4ccccc4)CC3)c(=O)c3ccccc32)n[nH]1,i,i,11*,i,i
COc1cc(OC)cc(C(=O)NC2CCCN(Cc3ccc(Cl)cc3)C2)c1 (stereo unspecified),92*,i,i,i,i
Cc1onc(-c2ccccc2)c1C(=O)NNC(=S)NC(=O)c1ccc(Br)cc1,250*,i,i,i,i
O=C(COc1ccccc1)NNC(=S)NC(=O)c1ccc(Cl)cc1Cl,69*,i,i,i,i
COc1ccc(C(CNC(=O)C(Cc2ccccc2)NC(N)=O)N(C)C)cc1 (stereo unspecified),112*,i,i,i,i
Clc1ccc(COn2nnc3ccccc32)c(Cl)c1,i,i,i,i,i
Cc1cccc(OCCCCCn2ccnc2)c1C,69*,i,i,i,i
COc1ccc(C(=O)NNC(=O)CN2CCC(n3nnc4cc(C)ccc43)CC2)cc1,i,i,16*,i,i
CCN(CC)c1ccc(NC(=O)CCS(=O)(=O)c2ccc(Br)cc2)c(C)c1,i,i,i,i,i
O=C(Cn1nc(-c2ccccc2)ccc1=O)NCCN1CCN(Cc2ccccc2)CC1,i,i,19*,i,i
CN1CCN(c2ccc(CNS(=O)(=O)c3ccccc3)cc2)CC1,i,i,i,i,i
Cn1c(-c2ccc(F)cc2)cnc1NCc1ccc(C#N)cc1,i,i,i,i,i
O=C(O)CCn1c(-c2ccccn2)nc2ccccc21,i,i,i,i,i
Cc1cccc(-c2csc(N)c2C(=O)OC(C)C)c1,i,-6*,i,i,i
O=C(COc1ccccc1)NNC(=S)NC(=O)c1ccccc1,46*,i,i,i,i
O=C(NCCc1ccccc1)c1cnc2ccccc2n1,i,i,16*,i,i
